{"source": "ChEMBL document CHEMBL4321868", "about": "“Scaffold Simplification Strategy Leads to a Novel Generation of Dual Human Immunodeficiency Virus and Enterovirus-A71 Entry Inhibitors” (J Med Chem, 2020)", "key": {"Enterovirus A71 [1]": {"test_system": "Enterovirus A71", "experiment": "Antiviral activity against Enterovirus A71 genotype C2 H08300 461812 infected in human RD cells assessed as reduction in virus-induced cell death preincubated for 1 day followed by viral infection and measured after 3 days by microscopic analysis", "type": "functional", "set-up": "scale not given: the % may be the effect or the level left", "how_it_was_run": "(§1)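 RD cells were seeded in 96-well plates and infected the next day at low MOI, with serial compound dilutions added at the same time. Plates were incubated at 37 °C, 5% CO2 for 3 days, until untreated infected controls died. Cell death was quantified by MTS/PMS and EC50 calculated from dose-response curves. Values come from more than 2 dose-response curves across more than 1 experiment, with microscopic quality control.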"}, "[2]": {"test_system": "Human immunodeficiency virus 1", "experiment": "Antiviral activity against HIV1 NL4.3 infected in human MT4 cells assessed as reduction in virus-induced cytopathic effect preincubated for 30 mins followed by viral infection and measured after 5 days by MTS assay", "type": "functional, organism-based", "conditions": "Human immunodeficiency virus 1, NL4.3, MT4"}, "RD [3]": {"test_system": "RD", "experiment": "Cytotoxicity against human RD cells assessed as induction of cell morphological changes", "type": "cell-based"}, "RD [4]": {"test_system": "RD", "experiment": "Cytotoxicity against human RD cells assessed as adverse effect on cell", "type": "cell-based"}, "Enterovirus A71 [5]": {"test_system": "Enterovirus A71", "experiment": "Antiviral activity against Enterovirus A71 genotype B2 11316 infected in human RD cells assessed as reduction in virus-induced cell death preincubated for 1 day followed by viral infection and measured after 3 days by microscopic analysis", "type": "functional", "set-up": "scale not given: the % may be the effect or the level left", "how_it_was_run": "as §1"}, "[6]": {"experiment": "Selectivity index, ratio of CC50 for human MT4 cells to EC50 for HIV-1 NL4.3 infected in human MT4 cells"}, "Enterovirus A71 [7]": {"test_system": "Enterovirus A71", "experiment": "Antiviral activity against Enterovirus A 71 BrCr harboring VP1 S184T mutant infected in human RD cells assessed as reduction in virus-induced cytopathic effect preincubated for 1 day followed by viral infection and measured after 3 days by MTS/PMS method", "type": "functional, organism-based, strain BRCR"}, "Enterovirus A71 [8]": {"test_system": "Enterovirus A71", "experiment": "Antiviral activity against Enterovirus A71 genotype C4 TW/1956/05 infected in human RD cells assessed as reduction in virus-induced cytopathic effect preincubated for 1 day followed by viral infection and measured after 3 days by MTS/PMS method", "type": "functional, organism-based", "conditions": "Enterovirus A, genotype C4 TW/1956/05, RD", "how_it_was_run": "(§2)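 RD cells seeded in 96-well plates; next day serial compound dilutions plus virus at low MOI added. Incubation at 37 °C, 5% CO₂ until full CPE in untreated infected controls (3 days). CC50 from uninfected treated cells in the same setup; SI = CC50/EC50.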"}, "Enterovirus A71 [9]": {"test_system": "Enterovirus A71", "experiment": "Antiviral activity against Enterovirus A71 genotype B5 TW/70902/08 infected in human RD cells assessed as reduction in virus-induced cell death preincubated for 1 day followed by viral infection and measured after 3 days by […]", "type": "functional", "set-up": "scale not given: the % may be the effect or the level left", "how_it_was_run": "as §1"}, "[10]": {"experiment": "Cytotoxicity against human MT4 cells assessed as reduction in cell viability measured after 5 days by MTS/PES assay", "type": "cell-based", "how_it_was_run": "(§3)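 MT-4 cells (RPMI-1640, 10% FCS, 1% L-glutamine) pre-incubated 30 min at 37 °C with compound, then infected with HIV-1 NL4.3 or HIV-2 ROD according to stock TCID50. After 5 days, CPE scored microscopically and viability read by MTS/PES at A490 to derive EC50; cytotoxicity measured by MTS/PES at 5 days in the same cells. SI = CC50/EC50. Mean ± S.D. of at least 3 experiments.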"}, "Enterovirus A71 [11]": {"test_system": "Enterovirus A71", "experiment": "Antiviral activity against Enterovirus A71 genotype B5 TW/70902/08 infected in human RD cells assessed as reduction in virus-induced cytopathic effect preincubated for 1 day followed by viral infection and measured after 3 days by MTS/PMS method", "type": "functional, organism-based", "conditions": "Enterovirus A, genotype B5 TW/70902/08, RD", "how_it_was_run": "as §2"}, "Enterovirus A71 [12]": {"test_system": "Enterovirus A71", "experiment": "Antiviral activity against Enterovirus A71 genotype B2 11316 infected in human RD cells assessed as reduction in virus-induced cytopathic effect preincubated for 1 day followed by viral infection and measured after 3 days by MTS/PMS method", "type": "functional, organism-based", "conditions": "Enterovirus A, genotype B2 11316, RD", "how_it_was_run": "as §2"}, "Enterovirus A71 [13]": {"test_system": "Enterovirus A71", "experiment": "Antiviral activity against Enterovirus A 71 BrCr harboring VP1 P246S mutant infected in human RD cells assessed as reduction in virus-induced cytopathic effect preincubated for 1 day followed by viral infection and measured after 3 days by MTS/PMS method", "type": "functional, organism-based, strain BRCR"}, "Enterovirus A71 [14]": {"test_system": "Enterovirus A71", "experiment": "Antiviral activity against Enterovirus A71 genotype C2 H08300 461812 infected in human RD cells assessed as reduction in virus-induced cytopathic effect preincubated for 1 day followed by viral infection and measured after 3 days by MTS/PMS method", "type": "functional, organism-based", "conditions": "Enterovirus A, genotype C2 H08300 461812, RD", "how_it_was_run": "as §2"}, "Enterovirus A71 [15]": {"test_system": "Enterovirus A71", "experiment": "Antiviral activity against Enterovirus A 71 BrCr harboring VP1 S184T/P246S mutant infected in human RD cells assessed as reduction in virus-induced cytopathic effect preincubated for 1 day followed by viral infection and measured after 3 days by MTS/PMS method", "type": "functional, organism-based, strain BRCR"}, "Enterovirus A71 [16]": {"test_system": "Enterovirus A71", "experiment": "Antiviral activity against Enterovirus A 71 BrCr infected in human RD cells assessed as reduction in virus-induced cytopathic effect preincubated for 1 day followed by viral infection and measured after 3 days by MTS/PMS method", "type": "functional, organism-based", "conditions": "strain BRCR", "how_it_was_run": "as §2, with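 “days). Viability read by MTS/PMS; EC50 as 50% inhibition of virus-induced death from dose-response curves.” for “days).”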"}, "Enterovirus A71 [17]": {"test_system": "Enterovirus A71", "experiment": "Antiviral activity against Enterovirus A 71 BrCr infected in human RD cells assessed as reduction in virus-induced cell death preincubated for 1 day followed by viral infection and measured after 3 days by microscopic analysis", "type": "functional, strain BRCR", "set-up": "scale not given: the % may be the effect or the level left", "how_it_was_run": "as §1"}, "[18]": {"experiment": "Selectivity index, ratio of CC50 for human MT4 cells to EC50 for HIV1 NL4.3 infected in human MT4 cells", "type": "toxicity, cell-based", "conditions": "read-out: Ratio CC50/EC50", "how_it_was_run": "as §3"}, "[19]": {"test_system": "Human immunodeficiency virus 2", "experiment": "Antiviral activity against HIV-2 ROD infected in human MT4 cells assessed as reduction in virus-induced cytopathic effect preincubated for 30 mins followed by viral infection and measured after 5 days by MTS assay", "conditions": "Human immunodeficiency virus 2, ISOLATE ROD"}, "Enterovirus A71 [20]": {"test_system": "Enterovirus A71", "experiment": "Antiviral activity against Enterovirus A71 genotype C4 TW/1956/05 infected in human RD cells assessed as reduction in virus-induced cell death preincubated for 1 day followed by viral infection and measured after 3 days by microscopic analysis", "type": "functional", "set-up": "scale not given: the % may be the effect or the level left", "how_it_was_run": "as §1"}, "[21]": {"experiment": "Selectivity index, ratio of CC50 for human RD cells to EC50 for Enterovirus A71 BrCr infected in human RD cells", "type": "toxicity, cell-based", "conditions": "read-out: Ratio CC50/EC50", "how_it_was_run": "as §2"}, "Enterovirus A71 [22]": {"test_system": "Enterovirus A71", "experiment": "Antiviral activity against Enterovirus A 71 BrCr infected in human RD cells assessed as reduction in viral RNA level at 20 uM preincubated for 1 hr followed by viral infection and measured 8 hrs post-infection by RT-qPCR analysis relative to control", "type": "functional, strain BRCR", "set-up": "scale not given: the % may be the effect or the level left", "how_it_was_run": "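RD cells grown to confluence; compound at 20 μM in 2% FBS medium added 1 h before or 1, 2, 4 h after EV-A71 BrCr infection (MOI 1). Pirodavir 20 μM as entry-inhibitor reference; infected untreated cells as controls. At 8 h post-infection, intracellular RNA isolated and viral RNA quantified by RT-qPCR.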"}, "Enterovirus A71 [23]": {"test_system": "Enterovirus A71", "experiment": "Antiviral activity against Enterovirus A 71 BrCr infected in human RD cells assessed as reduction in viral RNA level at 20 uM administered at onset of infection measured 8 hrs post-infection by RT-qPCR analysis relative to control", "type": "functional, strain BRCR", "set-up": "scale not given: the % may be the effect or the level left"}, "[24]": {"target": "Human immunodeficiency virus type 1 reverse transcriptase (Human immunodeficiency virus 1) (UniProt Q72547)", "conditions": "3B, MT4, 12 uM"}}, "note": "Active and inactive are the calls of the source. No cut-off for these calls is given here."}
{"smiles": "O=C(CCC(CCC(=O)N[C@H](Cc1c[nH]c2ccccc12)C(=O)O)(CCC(=O)N[C@H](Cc1c[nH]c2ccccc12)C(=O)O)NC(=O)CCOCC(COCCC(=O)NC(CCC(=O)N[C@H](Cc1c[nH]c2ccccc12)C(=O)O)(CCC(=O)N[C@H](Cc1c[nH]c2ccccc12)C(=O)O)CCC(=O)N[C@H](Cc1c[nH]c2ccccc12)C(=O)O)(COCCC(=O)NC(CCC(=O)N[C@H](Cc1c[nH]c2ccccc12)C(=O)O)(CCC(=O)N[C@H](Cc1c[nH]c2ccccc12)C(=O)O)CCC(=O)N[C@H](Cc1c[nH]c2ccccc12)C(=O)O)COCCC(=O)NC(CCC(=O)N[C@H](Cc1c[nH]c2ccccc12)C(=O)O)(CCC(=O)N[C@H](Cc1c[nH]c2ccccc12)C(=O)O)CCC(=O)N[C@H](Cc1c[nH]c2ccccc12)C(=O)O)N[C@H](Cc1c[nH]c2ccccc12)C(=O)O", "values": [{"measurement": "Activity", "setting": "Enterovirus A71 [1]", "result": 100, "unit": "%"}, {"measurement": "EC50", "setting": "[2]", "result": 2.3, "unit": "µM"}, {"measurement": "Activity", "setting": "RD [3]", "result": "Non-Toxic"}, {"measurement": "Activity", "setting": "RD [4]", "result": "Non-Toxic"}, {"measurement": "Activity", "setting": "Enterovirus A71 [5]", "result": 100, "unit": "%"}, {"measurement": "selectivity ratio", "setting": "[6]", "result": "> 43"}, {"measurement": "EC50", "setting": "Enterovirus A71 [7]", "result": 1.99, "unit": "µM"}, {"measurement": "EC50", "setting": "Enterovirus A71 [8]", "result": 0.0002, "unit": "µM"}, {"measurement": "Activity", "setting": "Enterovirus A71 [9]", "result": 100, "unit": "%"}, {"measurement": "CC50 at 120 h", "setting": "[10]", "result": "> 100", "unit": "µM"}, {"measurement": "EC50", "setting": "Enterovirus A71 [11]", "result": 0.0002, "unit": "µM"}, {"measurement": "EC50", "setting": "Enterovirus A71 [12]", "result": 0.0004, "unit": "µM"}, {"measurement": "EC50", "setting": "Enterovirus A71 [13]", "result": 4.71, "unit": "µM"}, {"measurement": "EC50", "setting": "Enterovirus A71 [14]", "result": 0.0011, "unit": "µM"}, {"measurement": "EC50", "setting": "Enterovirus A71 [15]", "result": 8.93, "unit": "µM"}, {"measurement": "EC50", "setting": "Enterovirus A71 [16]", "result": "0.28 to 0.3", "unit": "µM"}, {"measurement": "EC90", "setting": "Enterovirus A71 [16]", "result": 0.5, "unit": "µM"}, {"measurement": "Activity", "setting": "Enterovirus A71 [17]", "result": 100, "unit": "%"}, {"measurement": "selectivity ratio", "setting": "[18]", "result": "> 43"}, {"measurement": "EC50", "setting": "[19]", "result": 6.6, "unit": "µM"}, {"measurement": "Activity", "setting": "Enterovirus A71 [20]", "result": 100, "unit": "%"}]}
{"smiles": "CCOC(=O)c1ccc(OCCC2CCN(c3ccc(C)nn3)CC2)cc1", "note": "[PIRODAVIR]", "values": [{"measurement": "selectivity ratio", "setting": "[21]", "result": "> 333"}, {"measurement": "EC50", "setting": "Enterovirus A71 [16]", "result": 0.3, "unit": "µM"}, {"measurement": "EC90", "setting": "Enterovirus A71 [16]", "result": 0.6, "unit": "µM"}, {"measurement": "Activity", "setting": "Enterovirus A71 [22]", "result": 100, "unit": "%"}, {"measurement": "Activity", "setting": "Enterovirus A71 [23]", "result": 100, "unit": "%"}]}
{"smiles": "Cc1cn([C@H]2C[C@H](N=[N+]=[N-])[C@@H](CO)O2)c(=O)[nH]c1=O", "values": [{"measurement": "inhibition", "setting": "[24]", "result": "Active"}]}
